Source: ChEMBL document CHEMBL1143410, “Antiviral and anti-inflammatory effects of rosmarinic acid in an experimental murine model of Japanese encephalitis” (Antimicrob Agents Chemother, 2007)
Calls of active or inactive are those of the source. The calls are words filed in the database; no cut-off is given here.

What was measured:
[1] = system: Japanese encephalitis virus; assay: Antiviral activity against Japanese encephalitis virus GP78 infected BALB/c mouse assessed as reduction in mortality rate at 25 mg/kg, ip twice daily administered 1 day post viral-challenge; format: functional; design: scale not given: the % may be the effect or the level left; details: route intraperitoneal
Procedure, shortened: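 Survival was followed in infected BALB/c mice (4–5 weeks, either sex; 15 per group). Animals received RA in PBS at 25 mg/kg i.p. twice daily, from day 1 post-infection until the first untreated infected animal died. Symptoms (limb paralysis, tremor, piloerection, stiffening) were recorded alongside deaths.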

[2] = system: Mus musculus; assay: Toxicity in BALB/c mouse assessed as behavioral activity at 25 mg/kg, ip twice daily; format: organism-based; design: dose 25 mg/kg, route intraperitoneal; details: in vivo
Procedure, shortened: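 Uninfected BALB/c mice (4–5 weeks, either sex; 15 per group) received RA alone, dissolved in PBS, at 25 mg/kg i.p. twice daily. Behavior was observed and compared with a PBS-injected control group.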

[3] = system: Japanese encephalitis virus; assay: Antiviral activity against Japanese encephalitis virus GP78 infected BALB/c mouse assessed as reduction of activated microglia in mouse brain at 25 mg/kg, ip twice daily; format: functional, organism-based; design: dose 25 mg/kg
Procedure, shortened: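 RA was given at 25 mg/kg i.p. twice daily to infected BALB/c mice. Mice were perfused with PBS containing 7 U/ml heparin, then with 2.5% paraformaldehyde. Cryostat brain sections were stained for Iba-1, and star-shaped activated microglia were counted.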

[4] = system: Japanese encephalitis virus; assay: Antiviral activity against Japanese encephalitis virus GP78 infected BALB/c mouse assessed as inhibition of viral proteins in mouse brain at 25 mg/kg, ip twice daily after 8 to 9 days by immunoblot; format: functional, organism-based; design: dose 25 mg/kg
[5] = system: Japanese encephalitis virus; assay: Antiviral activity against Japanese encephalitis virus GP78 infected BALB/c mouse assessed as inhibition of viral mRNA transcript in mouse brain at 25 mg/kg, ip twice daily after 8 to 9 days; format: functional, organism-based; design: dose 25 mg/kg
[6] = system: Mus musculus; assay: Antiinflammatory activity in Japanese encephalitis virus GP78 infected BALB/c mouse assessed as decrease in virus-induced IL12 levels at 25 mg/kg, ip twice daily after 8 to 9 days relative to control; format: functional; details: route intraperitoneal
Procedure, shortened: (§1)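 BALB/c mice (4–5 weeks, either sex; 15 per group) were dosed with RA in PBS at 25 mg/kg i.p. twice daily, from day 1 after infection until the first untreated infected mouse died. IL-12, TNF-α, IFN-γ, MCP-1 and IL-6 in brain tissue lysates were quantified with a mouse cytometric bead array. Statistics used one-way ANOVA with Bonferroni post hoc comparisons.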

[7] = system: Mus musculus; assay: Antiinflammatory activity in Japanese encephalitis virus GP78 infected BALB/c mouse assessed as decrease in virus-induced TNFalpha levels at 25 mg/kg, ip twice daily after 8 to 9 days relative to control; format: functional; details: route intraperitoneal; procedure, shortened: as §1
[8] = system: Mus musculus; assay: Antiinflammatory activity in Japanese encephalitis virus GP78 infected BALB/c mouse assessed as decrease in virus-induced IFN-gamma levels at 25 mg/kg, ip twice daily after 8 to 9 days relative to control; format: functional; details: route intraperitoneal; procedure, shortened: as §1
[9] = system: Mus musculus; assay: Antiinflammatory activity in Japanese encephalitis virus GP78 infected BALB/c mouse assessed as decrease in virus-induced MCP1 levels at 25 mg/kg, ip twice daily after 8 to 9 days relative to control; format: functional; details: route intraperitoneal; procedure, shortened: as §1
[10] = system: Mus musculus; assay: Antiinflammatory activity in Japanese encephalitis virus GP78 infected BALB/c mouse assessed as decrease in virus-induced IL6 levels at 25 mg/kg, ip twice daily after 8 to 9 days relative to control; format: functional; details: route intraperitoneal; procedure, shortened: as §1
[11] = system: Mus musculus; assay: Antiinflammatory activity in Japanese encephalitis virus GP78 infected BALB/c mouse assessed as increase in IkappaB-alpha levels at 25 mg/kg, ip twice daily after 8 to 9 days relative to control; format: functional, organism-based; design: dose 25 mg/kg
Procedure, shortened: (§2)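 BALB/c mice (4–5 weeks, either sex; 15 per group) received RA dissolved in PBS at 25 mg/kg i.p. twice daily. Dosing began one day after infection and continued until the first untreated infected mouse died. Brain protein (10 μg) was Western blotted with pNF-κB, IκB-α and Cox-2 antibodies (1:1,000), using β-tubulin as loading reference and HRP chemiluminescence detection. Groups were compared by one-way ANOVA with Bonferroni post hoc tests.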

[12] = system: Mus musculus; assay: Antiinflammatory activity in Japanese encephalitis virus GP78 infected BALB/c mouse assessed as decrease in phosphorylated NF-kappaB levels at 25 mg/kg, ip twice daily after 8 to 9 days relative to control; format: functional, organism-based; design: dose 25 mg/kg; procedure, shortened: as §2
[13] = system: Mus musculus; assay: Antiinflammatory activity in Japanese encephalitis virus GP78 infected BALB/c mouse assessed as decrease in Cox2 levels at 25 mg/kg, ip twice daily after 8 to 9 days relative to control; format: functional, organism-based; design: dose 25 mg/kg; procedure, shortened: as §2
[14] = system: BV-2; assay: Antiinflammatory activity in Japanese encephalitis virus GP78 infected mouse BV2 cells assessed as decrease in virus-induced IL12 levels at 25 uM after 18 hrs by Western blot relative to control; format: functional
[15] = system: BV-2; assay: Antiinflammatory activity in Japanese encephalitis virus GP78 infected mouse BV2 cells assessed as decrease in virus-induced TNFalpha levels at 25 uM after 18 hrs by Western blot relative to control; format: functional
[16] = system: BV-2; assay: Antiinflammatory activity in Japanese encephalitis virus GP78 infected mouse BV2 cells assessed as decrease in virus-induced IFN-gamma levels at 25 uM after 18 hrs by Western blot relative to control; format: functional
[17] = system: BV-2; assay: Antiinflammatory activity in Japanese encephalitis virus GP78 infected mouse BV2 cells assessed as decrease in virus-induced MCP1 levels at 25 uM after 18 hrs by Western blot relative to control; format: functional
[18] = system: BV-2; assay: Antiinflammatory activity in Japanese encephalitis virus GP78 infected mouse BV2 cells assessed as decrease in virus-induced IL6 levels at 25 uM after 18 hrs by Western blot relative to control; format: functional

O=C(/C=C/c1ccc(O)c(O)c1)O[C@H](Cc1ccc(O)c(O)c1)C(=O)O [ROSMARINIC ACID]
Activity [1]: 20% | Activity [2]: Non-toxic | Activity [3]: Active | Activity [4]: Active | Activity [5]: Active | fold change (FC) [6]: 5 | fold change (FC) [7]: 18 | fold change (FC) [8]: 6 | fold change (FC) [9]: 100 | fold change (FC) [10]: 9 | Activity [11]: Active | Activity [12]: Active | Activity [13]: Active | fold change (FC) [14]: 13 | fold change (FC) [15]: 14 | fold change (FC) [16]: 12 | fold change (FC) [17]: 25 | fold change (FC) [18]: 12.5
